According to ChEMBL document CHEMBL4270616, “Asymmetrical meta-methoxylated diarylpentanoids: Rational design, synthesis and anti-cancer evaluation in-vitro” (Eur J Med Chem, 2018):
pIC50: −log10 of the molar value.

Key:
[1] = test system: SW-620; test: Induction of apoptosis in human SW620 cells assessed as late apoptotic cells at 5 uM after 72 hrs by Annexin V-FITC/propidium iodide staining based flow cytometry (reference value: 0.29%); format: functional
[2] = test system: SW-620; test: Induction of apoptosis in human SW620 cells assessed as late apoptotic cells at 1.25 uM after 48 hrs by Annexin V-FITC/propidium iodide staining based flow cytometry (reference value: 0.2%); format: functional
[3] = test system: SW-620; test: Induction of apoptosis in human SW620 cells assessed as early apoptotic cells at 10 uM after 72 hrs by Annexin V-FITC/propidium iodide staining based flow cytometry (reference value: 2.1%); format: functional
[4] = test system: SW-620; test: Induction of apoptosis in human SW620 cells assessed as live cells at 5 uM after 72 hrs by Annexin V-FITC/propidium iodide staining based flow cytometry (reference value: 97.34%); format: functional
[5] = test system: SW-620; test: Induction of apoptosis in human SW620 cells assessed as late apoptotic cells at 5 uM after 48 hrs by Annexin V-FITC/propidium iodide staining based flow cytometry (reference value: 0.2%); format: functional
[6] = test system: SW-620; test: Anticlonogenic activity against human SW620 cells assessed as colony formation at 0.625 uM after 10 days by crystal violet staining based imaging analysis (reference value: 100%); format: functional
Procedure, shortened: (§1)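 SW620 cells seeded at 1000 cells/well in DMEM, left overnight at 37°C, 5% CO2, then exposed to compound for ten days with drug-containing medium renewed every three days. Cells were PBS-washed, fixed in 4% paraformaldehyde for 15 min, stained with 0.5% (w/v) crystal violet for 10 min, air-dried, photographed, and colonies quantified by image analysis.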

[7] = test system: SW-620; test: Cytotoxicity against human SW620 cells after 72 hrs by MTT assay; format: functional, cell-based; conditions: SW-620, 72 h
Procedure, shortened: (§2)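 Tumour lines kept in DMEM with 10% FBS and 1% penicillin/streptomycin at 37°C, 5% CO2. Seeded at 1500-5000 cells/well by doubling time and size, 24 h, then compound in DMSO-containing medium (final DMSO 0.1%) for 72 h. MTT (5 mg/mL) 4 h at 37°C, DMSO solubilisation, absorbance at 570 nm.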

[8] = test system: HT-1080; test: Cytotoxicity against human HT1080 cells assessed as inhibition of cell proliferation at 20 uM after 72 hrs by MTT assay relative to control; format: functional; conditions: HT-1080, 72 h
Procedure, shortened: (§3)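 Single-concentration screen at 20 μM with 72 h exposure in DMEM with 10% FBS, final DMSO 0.1%. Read-out was MTT (5 mg/mL, 4 h, 37°C), DMSO solubilisation and absorbance at 570 nm, expressed as percent inhibition. Lines reaching a threshold percentage went on to IC50 determination.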

[9] = Cytotoxicity against human EJ28 cells assessed as inhibition of cell proliferation at 20 uM after 72 hrs by MTT assay relative to control; format: functional; conditions: EJ-28, 72 h; procedure, shortened: as §3
[10] = test system: SW-620; test: Induction of apoptosis in human SW620 cells assessed as late apoptotic cells at 2.5 uM after 72 hrs by Annexin V-FITC/propidium iodide staining based flow cytometry (reference value: 0.29%); format: functional
[11] = test system: SW-620; test: Cell cycle arrest in human SW620 cells assessed as accumulation at G2/M phase at 2.5 uM after 24 hrs by propidium iodide staining based flow cytometry (reference value: 19%); format: functional
[12] = test system: SW-620; test: Induction of apoptosis in human SW620 cells assessed as necrotic cells at 10 uM after 24 hrs by Annexin V-FITC/propidium iodide staining based flow cytometry (reference value: 0.15%); format: functional
[13] = test system: SW-620; test: Induction of apoptosis in human SW620 cells assessed as necrotic cells at 1.25 uM after 24 hrs by Annexin V-FITC/propidium iodide staining based flow cytometry (reference value: 0.15%); format: functional
[14] = test system: SW-620; test: Induction of apoptosis in human SW620 cells assessed as necrotic cells at 10 uM after 48 hrs by Annexin V-FITC/propidium iodide staining based flow cytometry (reference value: 0.23%); format: functional
[15] = test system: SW-620; test: Induction of apoptosis in human SW620 cells assessed as late apoptotic cells at 2.5 uM after 24 hrs by Annexin V-FITC/propidium iodide staining based flow cytometry (reference value: 0.43%); format: functional
[16] = test system: SW-620; test: Induction of apoptosis in human SW620 cells assessed as necrotic cells at 2.5 uM after 24 hrs by Annexin V-FITC/propidium iodide staining based flow cytometry (reference value: 0.15%); format: functional
[17] = test system: SW-620; test: Induction of apoptosis in human SW620 cells assessed as necrotic cells at 1.25 uM after 48 hrs by Annexin V-FITC/propidium iodide staining based flow cytometry (reference value: 0.23%); format: functional
[18] = test system: SW-620; test: Induction of apoptosis in human SW620 cells assessed as early apoptotic cells at 5 uM after 48 hrs by Annexin V-FITC/propidium iodide staining based flow cytometry (reference value: 2.75%); format: functional
[19] = test system: SW-620; test: Induction of apoptosis in human SW620 cells assessed as live cells at 1.25 uM after 48 hrs by Annexin V-FITC/propidium iodide staining based flow cytometry (reference value: 96.26%); format: functional
[20] = test system: NHDF; test: Cytotoxicity against NHDF after 72 hrs by MTT assay; format: cell-based; conditions: Homo sapiens
Procedure, shortened: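 NHDF grown in DMEM with 5% FBS at 37°C, 5% CO2. Seeded at 1500-5000 cells/well, 24 h, then compound added in DMSO-containing medium (final DMSO 0.1%) for 72 h. MTT (5 mg/mL in medium) added for 4 h at 37°C, formazan dissolved in DMSO, absorbance read at 570 nm.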

[21] = test system: SW-620; test: Induction of apoptosis in human SW620 cells assessed as necrotic cells at 5 uM after 48 hrs by Annexin V-FITC/propidium iodide staining based flow cytometry (reference value: 0.23%); format: functional
[22] = test system: SW-620; test: Induction of apoptosis in human SW620 cells assessed as early apoptotic cells at 10 uM after 24 hrs by Annexin V-FITC/propidium iodide staining based flow cytometry (reference value: 2.35%); format: functional
[23] = test system: SW-620; test: Induction of apoptosis in human SW620 cells assessed as live cells at 1.25 uM after 24 hrs by Annexin V-FITC/propidium iodide staining based flow cytometry (reference value: 97.03%); format: functional
[24] = test system: SW-620; test: Induction of apoptosis in human SW620 cells assessed as late apoptotic cells at 10 uM after 72 hrs by Annexin V-FITC/propidium iodide staining based flow cytometry (reference value: 0.29%); format: functional
[25] = test system: SW-620; test: Induction of apoptosis in human SW620 cells assessed as late apoptotic cells at 10 uM after 48 hrs by Annexin V-FITC/propidium iodide staining based flow cytometry (reference value: 0.2%); format: functional
[26] = Cytotoxicity against human EJ28 cells after 72 hrs by MTT assay; format: functional, cell-based; conditions: EJ-28, 72 h; procedure, shortened: as §2
[27] = test system: SW-620; test: Anticlonogenic activity against human SW620 cells assessed as colony formation at 1.25 uM after 10 days by crystal violet staining based imaging analysis (reference value: 100%); format: functional; procedure, shortened: as §1
[28] = test system: SW-620; test: Induction of apoptosis in human SW620 cells assessed as late apoptotic cells at 10 uM after 24 hrs by Annexin V-FITC/propidium iodide staining based flow cytometry (reference value: 0.43%); format: functional
[29] = test system: SW-620; test: Induction of apoptosis in human SW620 cells assessed as necrotic cells at 5 uM after 72 hrs by Annexin V-FITC/propidium iodide staining based flow cytometry (reference value: 0.27%); format: functional
[30] = test system: HT-1080; test: Cytotoxicity against human HT1080 cells after 72 hrs by MTT assay; format: functional, cell-based; conditions: HT-1080, 72 h; procedure, shortened: as §2

Compound	Activity [1]	Activity [2]	Activity [3]	Activity [4]	Activity [5]	Activity [6]	pIC50 [7]	inhibition at 20 µM [8]	inhibition at 20 µM [9]	Activity [10]	Activity [11]	Activity [12]	Activity [13]	Activity [14]	Activity [15]	Activity [16]	Activity [17]	Activity [18]	Activity [19]	pIC50 [20]	also measured
COc1ccc(/C=C2\CCC/C(=C\c3cccc(O)c3)C2=O)cc1OC	81.02%	0.92%	2.49%	6.2%	40.61%	93.4%	5.72	> 50%	> 50%	4.57%	49%	0.23%	0.17%	1.06%	0.64%	0.2%	0.41%	12.04%	94.54%	5.17	Activity [21]: 2.86%; Activity [22]: 42.12%; Activity [23]: 96.2%; Activity [24]: 95.18%; Activity [25]: 71.12%; pIC50 [26]: 5.74; Activity [27]: 0.8%; Activity [28]: 7.42%; Activity [29]: 1.23%; pIC50 [30]: 5.77
COc1ccc(/C=C2\CCC/C(=C\c3cc(OC)c(OC)c(OC)c3)C2=O)cc1OC	93%	0.37%	2.85%	3.13%	60.42%	84.6%	5.74	> 50%	> 50%	17.24%	50%	0.82%	0.35%	1.3%	1%	0.27%	0.2%	12%	82.82%	5.24	Activity [21]: 1.55%; Activity [22]: 40.33%; Activity [23]: 89.83%; Activity [24]: 94.51%; Activity [25]: 75.36%; pIC50 [26]: 5.77; Activity [27]: 0.5%; Activity [28]: 12.66%; Activity [29]: 0.33%; pIC50 [30]: 5.96
